Assay results taken from ChEMBL document CHEMBL2390929, “New nitric oxide donating 1,2,4-triazole/oxime hybrids: synthesis, investigation of anti-inflammatory, ulceroginic liability and antiproliferative activities” (Bioorg Med Chem, 2013).

How the values were obtained:
SW-620 = experiment: Cytotoxicity against human SW620 cells assessed as cell growth at 10^-5 M after 48 hrs by SRB assay; type: functional; conditions: SW-620, 48 h, read-out: Activity
Method in brief: (§1)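 NCI-60 one-dose screen across nine tumour subpanels. Each agent added once at 10^-5 M, cultures incubated 48 h. Endpoint is sulforhodamine B protein staining read spectrophotometrically. Output is percent growth of treated cells relative to untreated controls.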

UO-31 = experiment: Cytotoxicity against human UO31 cells assessed as cell growth at 10^-5 M after 48 hrs by SRB assay; type: functional; conditions: UO-31, 48 h, read-out: Activity; method in brief: as §1
Rattus norvegicus [1] = experiment: Gastrointestinal toxicity in albino rat assessed as ulcer index at 0.28 mmol/kg, po (reference value: 0.60 +/- 0.05); type: organism-based; conditions: in vivo
NCI/ADR-RES = experiment: Cytotoxicity against human NCI/ADR-RES cells assessed as cell growth at 10^-5 M after 48 hrs by SRB assay; type: functional; conditions: read-out: Activity
Method in brief: (§2)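 NCI 60-cell-line primary one-dose screen across nine tumour subpanels. Compound added at a single concentration of 10^-5 M and cultures incubated 48 h. Endpoint was sulforhodamine B protein staining read spectrophotometrically, with growth expressed as percent of untreated control cells.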

Rattus norvegicus [2] = experiment: Antiinflammatory activity in albino rat assessed as inhibition of carrageenan-induced paw edema at 0.28 mmol/kg, po after 5 hrs relative to control; type: functional
Method in brief: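 Adult male albino rats (120–140 g), four per group, fasted 24 h with water allowed. Test agent suspended in 0.5% w/v aqueous CMC and given orally at 0.28 mmol/kg; controls received CMC alone. After 30 min, 0.1 mL fresh 1% carrageenan in saline was injected subplantar into the right hind paw and saline into the left. Paw thickness was measured by Vernier caliper; % inhibition = [(VR−VL)control − (VR−VL)treated]/(VR−VL)control ×100. Mean ± SEM, one-way ANOVA.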

NCI-H226 = experiment: Cytotoxicity against human NCI-H226 cells assessed as cell growth at 10^-5 M after 48 hrs by SRB assay; type: functional; conditions: NCI-H226, 48 h, read-out: Activity; method in brief: as §2
SK-MEL-2 = experiment: Cytotoxicity against human SK-MEL-2 cells assessed as cell growth at 10^-5 M after 48 hrs by SRB assay; type: functional; conditions: SK-MEL-2, 48 h, read-out: Activity; method in brief: as §2
SK-MEL-5 = experiment: Cytotoxicity against human SK-MEL-5 cells assessed as cell growth at 10^-5 M after 48 hrs by SRB assay; type: functional; conditions: SK-MEL-5, 48 h, read-out: Activity; method in brief: as §1
[3] = Induction of nitric oxide release in phosphate buffer at pH 7.4 at 0.1 mM after 5 hrs by Griess method in presence of 0.5 mM of N-acetylcysteine; type: physicochemical; conditions: pH 7.4, 5 h, 100 µM
Method in brief: (§3)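 Compound in DMF diluted to final 10^-4 M in 1:1 50 mM phosphate buffer pH 7.4/MeOH with 5×10^-4 M N-acetylcysteine, 37 °C. Aliquot mixed with Griess reagent, 10 min at room temperature, A546 read. Nitrite quantified against sodium nitrite standards (10–80 nmol/mL); NO expressed as mol/mol. n = 4 reaction mixtures per compound.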

MCF7 = experiment: Cytotoxicity against human MCF7 cells assessed as cell growth at 10^-5 M after 48 hrs by SRB assay; type: functional; conditions: MCF7, 48 h, read-out: Activity; method in brief: as §2
SNB-19 = experiment: Cytotoxicity against human SNB19 cells assessed as cell growth at 10^-5 M after 48 hrs by SRB assay; type: functional; conditions: SNB-19, 48 h, read-out: Activity; method in brief: as §1
SF-268 = experiment: Cytotoxicity against human SF268 cells assessed as cell growth at 10^-5 M after 48 hrs by SRB assay; type: functional; conditions: SF-268, 48 h, read-out: Activity; method in brief: as §2
CAKI-1 = experiment: Cytotoxicity against human CAKI-1 cells assessed as cell growth at 10^-5 M after 48 hrs by SRB assay; type: functional; conditions: CAKI-1, 48 h, read-out: Activity; method in brief: as §2
LOX IMVI = experiment: Cytotoxicity against human LOXIMVI cells assessed as cell growth at 10^-5 M after 48 hrs by SRB assay; type: functional; conditions: read-out: Activity; method in brief: as §2
OVCAR-8 = experiment: Cytotoxicity against human OVCAR8 cells assessed as cell growth at 10^-5 M after 48 hrs by SRB assay; type: functional; conditions: OVCAR-8, 48 h, read-out: Activity; method in brief: as §2
SF-539 = experiment: Cytotoxicity against human SF539 cells assessed as cell growth at 10^-5 M after 48 hrs by SRB assay; type: functional; conditions: SF-539, 48 h, read-out: Activity; method in brief: as §2
OVCAR-3 = experiment: Cytotoxicity against human OVCAR3 cells assessed as cell growth at 10^-5 M after 48 hrs by SRB assay; type: functional; conditions: OVCAR-3, 48 h, read-out: Activity; method in brief: as §2
SK-OV-3 = experiment: Cytotoxicity against human SKOV3 cells assessed as cell growth at 10^-5 M after 48 hrs by SRB assay; type: functional; conditions: SK-OV-3, 48 h, read-out: Activity; method in brief: as §1
NCI-H522 = experiment: Cytotoxicity against human NCI-H522 cells assessed as cell growth at 10^-5 M after 48 hrs by SRB assay; type: functional; conditions: NCI-H522, 48 h, read-out: Activity; method in brief: as §2
OVCAR-5 = experiment: Cytotoxicity against human OVCAR5 cells assessed as cell growth at 10^-5 M after 48 hrs by SRB assay; type: functional; conditions: OVCAR-5, 48 h, read-out: Activity; method in brief: as §2
SR = experiment: Cytotoxicity against human SR cells assessed as cell growth at 10^-5 M after 48 hrs by SRB assay; type: functional; conditions: read-out: Activity; method in brief: as §1
A549 = experiment: Cytotoxicity against human A549 cells assessed as cell growth at 10^-5 M after 48 hrs by SRB assay; type: functional; conditions: A549, 48 h, read-out: Activity; method in brief: as §2
RPMI-8226 = experiment: Cytotoxicity against human RPMI8226 cells assessed as cell growth at 10^-5 M after 48 hrs by SRB assay; type: functional; conditions: RPMI-8226, 48 h, read-out: Activity; method in brief: as §2
DU-145 = experiment: Cytotoxicity against human DU145 cells assessed as cell growth at 10^-5 M after 48 hrs by SRB assay; type: functional; conditions: DU-145, 48 h, read-out: Activity; method in brief: as §2
COLO 205 = experiment: Cytotoxicity against human COLO205 cells assessed as cell growth at 10^-5 M after 48 hrs by SRB assay; type: functional; conditions: COLO 205, 48 h, read-out: Activity; method in brief: as §2
[4] = Induction of nitric oxide release in phosphate buffer at pH 7.4 at 0.1 mM after 4 hrs by Griess method in presence of 0.5 mM of N-acetylcysteine; type: physicochemical; conditions: pH 7.4, 4 h, 100 µM; method in brief: as §3
UACC-257 = experiment: Cytotoxicity against human UACC257 cells assessed as cell growth at 10^-5 M after 48 hrs by SRB assay; type: functional; conditions: UACC-257, 48 h, read-out: Activity; method in brief: as §1
RXF 393 = experiment: Cytotoxicity against human RXF393 cells assessed as cell growth at 10^-5 M after 48 hrs by SRB assay; type: functional; conditions: RXF 393, 48 h, read-out: Activity; method in brief: as §2
U-251 = experiment: Cytotoxicity against human U251 cells assessed as cell growth at 10^-5 M after 48 hrs by SRB assay; type: functional; conditions: U-251, 48 h, read-out: Activity; method in brief: as §1
SF-295 = experiment: Cytotoxicity against human SF295 cells assessed as cell growth at 10^-5 M after 48 hrs by SRB assay; type: functional; conditions: SF-295, 48 h, read-out: Activity; method in brief: as §2

Row | Compound | growth at 10 µM (SW-620) [%] | growth at 10 µM (UO-31) [%] | UI (Rattus norvegicus [1]) | growth at 10 µM (NCI/ADR-RES) [%] | inhibition in vivo at 280 µmol/kg (Rattus norvegicus [2]) [%] | growth at 10 µM (NCI-H226) [%] | growth at 10 µM (SK-MEL-2) [%] | growth at 10 µM (SK-MEL-5) [%] | Activity [3] [mol/mol] | growth at 10 µM (MCF7) [%] | growth at 10 µM (SNB-19) [%] | growth at 10 µM (SF-268) [%] | growth at 10 µM (CAKI-1) [%] | growth at 10 µM (LOX IMVI) [%] | growth at 10 µM (OVCAR-8) [%] | growth at 10 µM (SF-539) [%] | growth at 10 µM (OVCAR-3) [%] | growth at 10 µM (SK-OV-3) [%] | growth at 10 µM (NCI-H522) [%] | growth at 10 µM (OVCAR-5) [%] | further results
1 | COc1ccc(-c2nnc(SC/C(=N/O)c3ccccc3)n2-c2ccccc2)cc1OC | 110 | 80.1 | 5.71 | 93.2 | 78 | 94.9 | 116 | 85.8 | 0.23 | 100 | 101 | 110 | 98.4 | 90.3 | 90.7 | 103 | 106 | 103 | 88.8 | 100 | growth at 10 µM (SR): 85.1%; growth at 10 µM (A549): 90.1%; growth at 10 µM (RPMI-8226): 69.4%; growth at 10 µM (DU-145): 114%; growth at 10 µM (COLO 205): 100%; Activity [4]: 0.19 mol/mol; growth at 10 µM (UACC-257): 101%; growth at 10 µM (RXF 393): 102%; growth at 10 µM (U-251): 101%
2 | COc1cc(-c2nnc(SC/C(=N/O)c3ccccc3)n2-c2ccccc2)cc(OC)c1OC | 114 | 69.5 | 5.52 | 98.8 | 68 | 94.1 | 98.3 | 84.6 | 0.16 | 101 | 95.2 | 114 | 79 | 91.7 | 98.3 | 102 | 114 | 110 | 82.1 | 115 | growth at 10 µM (SF-295): 93.1%; growth at 10 µM (SR): 74.8%; growth at 10 µM (A549): 94.7%; growth at 10 µM (RPMI-8226): 73.6%; growth at 10 µM (DU-145): 123%; growth at 10 µM (COLO 205): 108%; Activity [4]: 0.14 mol/mol; growth at 10 µM (UACC-257): 102%; growth at 10 µM (RXF 393): 105%; growth at 10 µM (U-251): 94.1%
3 | CCn1c(SC/C(=N/O)c2ccccc2)nnc1-c1ccc(OC)c(OC)c1 | 106 | 85.4 | 1.58 | 103 | 71 | 97.6 | 105 | 96.3 | 0.25 | 118 | 99.9 | 101 | 102 | 93 | 104 | 100 | 106 | 96.4 | 89.4 | 107 | growth at 10 µM (SF-295): 146%; growth at 10 µM (SR): 95.4%; growth at 10 µM (A549): 95.7%; growth at 10 µM (RPMI-8226): 101%; growth at 10 µM (DU-145): 112%; growth at 10 µM (COLO 205): 93.5%; Activity [4]: 0.24 mol/mol; growth at 10 µM (UACC-257): 104%; growth at 10 µM (RXF 393): 114%; growth at 10 µM (U-251): 101%
